# Measurements: ChEMBL document CHEMBL4725388, “Characterization of Aminobenzylphenols as Protein Disulfide Isomerase Inhibitors in Glioblastoma Cell Lines” (J Med Chem, 2020)
# Active and inactive are the calls of the source. The calls are words filed in the database; no cut-off is given here.
# Assays:
# U-87 MG [1] = assay: Cytotoxicity against human U-87 MG cells assessed as growth inhibition at 30 uM measured after 72 hrs by MTT assay relative to control; format: functional, U-87MG ATCC; settings: read-out: GI
# In short: (§1)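 Single-concentration screen: percent inhibition of cell growth at 30 μM in U-87 MG and MIA PaCa-2 cells by MTT.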
# U-87 MG [2] = assay: Cytotoxicity against human U-87 MG cells assessed as growth inhibition measured after 72 hrs by MTT assay; format: functional, cell-based, U-87MG ATCC
# In short: (§2)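 IC50 from dose-response curves; PDI reductase assay for enzyme, MTT in U-87 MG cells for cytotoxicity; mean ± SD of at least three independent experiments.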
# [3] = target: T1, Protein disulfide-isomerase (Homo sapiens, UniProt P07237); assay: Inhibition of recombinant human wild-type N-terminal His-tagged PDIA1 expressed in Escherichia coli strain BL21(DE3) using bovine insulin as substrate preincubated for 1 hr followed by substrate addition; in short: as §2
# Target sequence in this assay (P07237 whole entry): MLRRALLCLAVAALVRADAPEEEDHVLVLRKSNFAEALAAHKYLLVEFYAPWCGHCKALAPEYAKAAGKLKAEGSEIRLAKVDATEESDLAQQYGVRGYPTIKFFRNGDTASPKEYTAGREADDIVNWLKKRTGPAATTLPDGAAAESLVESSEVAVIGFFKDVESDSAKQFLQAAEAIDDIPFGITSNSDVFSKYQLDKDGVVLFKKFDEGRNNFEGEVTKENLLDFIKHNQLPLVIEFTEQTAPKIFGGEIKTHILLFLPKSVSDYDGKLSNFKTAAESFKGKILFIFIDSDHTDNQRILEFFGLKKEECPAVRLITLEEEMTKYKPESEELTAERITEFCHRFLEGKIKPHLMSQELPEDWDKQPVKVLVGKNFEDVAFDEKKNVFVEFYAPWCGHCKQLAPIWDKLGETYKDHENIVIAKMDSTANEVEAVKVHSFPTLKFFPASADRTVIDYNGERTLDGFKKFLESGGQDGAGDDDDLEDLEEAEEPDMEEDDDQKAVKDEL
# [4] = target: T1, Protein disulfide-isomerase; assay: Displacement of ANS from recombinant human wild-type N-terminal His-tagged PDIA1 expressed in Escherichia coli strain BL21(DE3) at 100 uM measured after 1 hr by fluorescence assay
# Target sequence in this assay (P07237 18-508 limits assumed): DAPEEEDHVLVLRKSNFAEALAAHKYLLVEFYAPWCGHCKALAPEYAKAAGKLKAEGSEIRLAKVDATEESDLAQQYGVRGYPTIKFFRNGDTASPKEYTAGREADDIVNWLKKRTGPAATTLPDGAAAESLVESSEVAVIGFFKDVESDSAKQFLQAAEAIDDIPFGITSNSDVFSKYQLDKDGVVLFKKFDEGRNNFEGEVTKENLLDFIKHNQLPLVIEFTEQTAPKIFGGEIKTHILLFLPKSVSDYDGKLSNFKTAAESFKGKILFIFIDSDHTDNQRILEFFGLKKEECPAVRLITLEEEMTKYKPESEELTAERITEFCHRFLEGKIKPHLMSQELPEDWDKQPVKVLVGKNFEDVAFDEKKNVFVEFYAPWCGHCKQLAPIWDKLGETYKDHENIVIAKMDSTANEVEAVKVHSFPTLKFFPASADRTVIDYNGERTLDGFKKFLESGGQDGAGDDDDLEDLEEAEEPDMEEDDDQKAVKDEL
# MIA PaCa-2 = assay: Cytotoxicity against human MIA PaCa-2 cells assessed as growth inhibition at 30 uM measured after 72 hrs by MTT assay relative to control; format: functional; settings: read-out: GI; in short: as §1
# [5] = target: T1, Protein disulfide-isomerase; assay: Inhibition of recombinant human wild-type N-terminal His-tagged PDIA1 expressed in Escherichia coli strain BL21(DE3) at 10 uM using bovine insulin as substrate preincubated for 1 hr followed by substrate addition in presence of glutathione
# In short: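 Glutathione added to the PDI reaction buffer before 10 μM compound; screening done with 5 mM GSH, reductase assay DTT at 500 μM.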
# Target sequence in this assay (P07237 18-508 limits assumed): as above
# [6] = test system: Protein disulfide-isomerase (Homo sapiens), P07237 [H256A]; assay: Inhibition of recombinant human wild-type N-terminal His-tagged PDIA1 H256A mutant expressed in Escherichia coli strain BL21(DE3) using bovine insulin as substrate preincubated for 1 hr followed by substrate addition
# Protein disulfide-isomerase (Homo sapiens), P07237 [H256A], sequence (P07237 whole entry H256A): as the sequence (P07237 whole entry) above, with H256A counted along it
# [7] = target: T1, Protein disulfide-isomerase; assay: Binding affinity to recombinant human wild-type N-terminal His-tagged PDIA1 expressed in Escherichia coli strain BL21(DE3) assessed as change in melting temperature at 100 uM by ROX dye based thermal shift assay
# Target sequence in this assay (P07237 18-508 limits assumed): as the sequence (P07237 18-508 limits assumed) above
# [8] = target: T1, Protein disulfide-isomerase; assay: Irreversible inhibition of recombinant human wild-type N-terminal His-tagged PDIA1 expressed in Escherichia coli strain BL21(DE3) at 400 uM using bovine insulin as substrate preincubated for 30 mins followed by 100-fold dilution substrate addition further incubated for 1 hr and subsequent substrate addition; settings: time 1.5 hrs
# Target sequence in this assay (P07237 18-508 limits assumed): as above
# U-87 MG [9] = assay: Inhibition of colony formation in BSO-treated human U-87 MG cells at 0.3 to 10 uM measured after 10 to 14 days by crystal violet staining based assay; format: functional, cell-based; settings: U-87MG ATCC, dose microM 0.3-10, time day 10-14
# In short: (§3)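 U-87 MG cells pretreated with BSO for 24 hours before compound addition; read-out by colony formation assay.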
# [10] = target: T1, Protein disulfide-isomerase; assay: Inhibition of recombinant human wild-type N-terminal His-tagged PDIA1 expressed in Escherichia coli strain BL21(DE3) at 10 uM using bovine insulin as substrate preincubated for 1 hr followed by substrate addition in presence of N-acetyl cysteine
# In short: (§4)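 Compound incubated with N-acetyl cysteine before addition to the PDI reductase assay with PDIA1, at a final compound concentration of 10 μM.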
# Target sequence in this assay (P07237 18-508 limits assumed): as above
# [11] = target: T1, Protein disulfide-isomerase; assay: Inhibition of recombinant human wild-type N-terminal His-tagged PDIA1 expressed in Escherichia coli strain BL21(DE3) at 40 uM using bovine insulin as substrate preincubated for 1 hr followed by substrate addition relative to control
# Target sequence in this assay (P07237 18-508 limits assumed): as above
# [12] = target: T1, Protein disulfide-isomerase; assay: Inhibition of recombinant human wild-type N-terminal His-tagged PDIA1 expressed in Escherichia coli strain BL21(DE3) at 10 uM using bovine insulin as substrate […]; in short: as §4
# [13] = target: T1, Protein disulfide-isomerase; assay: Binding affinity to recombinant human wild-type N-terminal His-tagged PDIA1 expressed in Escherichia coli strain BL21(DE3) assessed as increase in protein mass at 100 uM measured after 30 mins in presence of GSTO1 and GRP78 by Q-TOF MS analysis relative to control
# In short: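 100 μM compound incubated 30 min with a mix of 10 μM PDI, 10 μM GSTO1 and 10 μM GRP78 (GRP78 as non-specific binding control); protein masses read by QTOF MS before/after.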
# [14] = target: T1, Protein disulfide-isomerase; assay: Displacement of PACMA57 from recombinant human wild-type N-terminal His-tagged PDIA1 expressed in Escherichia coli strain BL21(DE3) at 100 uM measured after overnight incubation by gel-based imaging analysis
# [15] = target: T1, Protein disulfide-isomerase; assay: Inhibition of recombinant human wild-type N-terminal His-tagged PDIA1 expressed in Escherichia coli strain BL21(DE3) assessed as ratio of Kinact to Ki using bovine insulin as substrate preincubated for 5 to 60 mins followed by substrate addition; settings: time min 5-60
# In short: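 Activity measured in PDI reductase assay (insulin substrate, absorbance followed over time) at several inhibitor concentrations and preincubation times of 5 to 60 minutes; kinact/KI derived from concentration- and time-dependent inhibition curves.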
# [16] = target: T1, Protein disulfide-isomerase; assay: Binding affinity to recombinant human wild-type N-terminal His-tagged PDIA1 expressed in Escherichia coli strain BL21(DE3) assessed as adduct formation at 100 uM measured after 30 mins in presence of DTT by Q-TOF MS analysis
# In short: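 Recombinant PDI at 10 μM incubated 30 min with 100 μM compound and 100 μM DTT before injection; adducts detected by quadrupole time-of-flight mass spectrometry.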
# [17] = target: T1, Protein disulfide-isomerase; assay: Inhibition of recombinant human wild-type N-terminal His-tagged PDIA1 expressed in Escherichia coli strain BL21(DE3) at 10 uM using bovine insulin as substrate preincubated for 1 hr followed by substrate addition in absence of glutathione
# Homo sapiens = species on record: Homo sapiens; assay: Binding affinity to recombinant human wild-type N-terminal His-tagged PDIA1 C53S mutant expressed in Escherichia coli strain BL21(DE3) assessed as adduct formation at 100 uM measured after 30 mins in presence of DTT by Q-TOF MS analysis
# [18] = target: T1, Protein disulfide-isomerase; assay: Inhibition of recombinant human wild-type N-terminal His-tagged PDIA1 expressed in Escherichia coli strain BL21(DE3) at 1.1 to 90 uM using bovine insulin as substrate preincubated for 1 hr followed by substrate addition in presence of glutathione; settings: dose microM 1.1-90, time 1.0 hrs
# U-87 MG [19] = assay: Inhibition of colony formation in BSO-treated human U-87 MG cells at 0.3 to 30 uM measured after 10 to 14 days by crystal violet staining based assay; format: functional, cell-based; settings: U-87MG ATCC, dose microM 0.3-30, time day 10-14; in short: as §3
# U-87 MG [20] = assay: Inhibition of colony formation in BSO-treated human U-87 MG cells at 0.3 to 3 uM measured after 10 to 14 days by crystal violet staining based assay; format: functional, cell-based; settings: U-87MG ATCC, dose microM 0.3-3, time day 10-14; in short: as §3
Compound,IC50 [3] [µM],IC50 (U-87 MG [2]) [µM],further results
Oc1c(C(c2ccc(F)cc2)N2CCCCC2)ccc2cccnc12 (centres undefined),0.69,37,inhibition of growth at 30 µM (U-87 MG [1]): 54%
Oc1c(C(Nc2ccccn2)c2ccc(Cl)cc2)ccc2cccnc12 (centres undefined),0.17,10.6,inhibition [4]: inactive; inhibition of growth at 30 µM (MIA PaCa-2): > 40%; inhibition [5]: inactive; inhibition of growth at 30 µM (U-87 MG [1]): > 40%; inhibition [6]: Active; ΔTm [7]: -0.05 °C; inhibition [8]: inactive; inhibition (U-87 MG [9]): Active; inhibition [10]: inactive; inhibition [11]: 50%; inhibition [12]: Active
C#CC(=O)N(c1ccc(OC)cc1OC)C(C(=O)NCC(=O)OCC)c1cccs1 (centres undefined),,,inhibition [5]: inactive; Ratio [15]: 2 10^2/M/s; ΔTm [7]: 0.18 °C; inhibition [10]: inactive
N#Cc1cccc(/C=C/C(=O)c2ccc(O)cc2)c1,,,inhibition [4]: Active; inhibition [5]: inactive; ΔTm [7]: 1.55 °C; inhibition [10]: inactive
COC(=O)C1(C)c2[nH]c3ccccc3c2CCN1C(=O)CCl (centres undefined),,,Ratio [15]: 1.7 10^2/M/s
CN(C)c1ccc(C(Nc2ncccn2)c2cc3c(cc2O)OCO3)cc1 (centres undefined),,,inhibition [17]: 88%; inhibition [5]: 64%
Oc1c(C(c2ccc(F)cc2)N2CCN(C(c3ccc(F)cc3)c3ccc4cncnc4c3O)CC2)ccc2cncnc12 (centres undefined),,,Activity [16]: Active; Activity (Homo sapiens): Active; inhibition [18]: Active; inhibition (U-87 MG [19]): Active
O=C(O)c1ccc(NC(c2ccccc2)c2ccc3cccnc3c2O)cc1 (centres undefined),0.3,> 10,
Cc1ccnc(NC(c2ccc3cccnc3c2O)c2c(F)cccc2Cl)c1 (centres undefined),> 40,20.6,
COc1cc(C(c2cc3c(cc2O)OCO3)N2CCOCC2)cc(OC)c1OC (centres undefined),0.64,> 10,
COc1cccc(C(Nc2ncccn2)c2cc3c(cc2O)OCO3)c1O (centres undefined),9.02,> 10,
COc1cc(C(Nc2ncccn2)c2cc3c(cc2O)OCO3)cc(OC)c1O (centres undefined),2.2,> 10,
Cc1ccc(C)c(C(Nc2ccccn2)c2ccc3cccnc3c2O)c1 (centres undefined),0.73,13.8,
COc1cccc(C(c2ccc3cccnc3c2O)N2CCOCC2)c1OC (centres undefined),0.39,33,inhibition of growth at 30 µM (U-87 MG [1]): 74%
CCOC(=O)c1ccccc1NC(c1ccccc1)c1ccc2cccnc2c1O (centres undefined),< 0.2,> 10,
CNC(=O)NC(c1cc(OC)c(OC)c(OC)c1)c1cc2c(cc1O)OCO2 (centres undefined),> 40,> 10,
Cc1ccnc(NC(c2ccc(F)cc2)c2ccc3cccnc3c2O)c1 (centres undefined),0.14,> 10,
Oc1c(C(Nc2ccccc2)c2ccccc2)ccc2cccnc12 (centres undefined),0.11,> 10,
Cc1ccnc(NC(c2ccccc2)c2ccc3cccnc3c2O)c1 (centres undefined),< 0.2,> 10,
NC(=O)NC(c1ccc(O)cc1)c1cc2c(cc1O)OCO2 (centres undefined),> 40,> 10,
Cc1ccnc(NC(c2ccc(OCc3ccccc3)cc2)c2ccc3cccnc3c2O)c1 (centres undefined),0.62,9.3,
Oc1c(C(c2ccc(F)cc2)N2CCNCC2)ccc2cncnc12 (centres undefined),1.2,,inhibition [17]: 100%; Activity [16]: Active; inhibition [5]: 44%; Activity (Homo sapiens): Active; inhibition (U-87 MG [19]): inactive
Cc1ccnc(NC(c2ccc([N+](=O)[O-])cc2)c2ccc3cccnc3c2O)c1 (centres undefined),0.53,3.4,
Cc1ccnc(NC(c2cccc(F)c2)c2ccc3cccnc3c2O)c1 (centres undefined),0.35,9.2,
Cc1ccnc(NC(c2ccccc2F)c2ccc3cccnc3c2O)c1 (centres undefined),0.88,13.1,
CCc1ccc(C(Nc2cc(C)ccn2)c2ccc3cccnc3c2O)cc1 (centres undefined),5.39,8.9,

# Now from value to compound, other results behind:
IC50 [3] [µM],Compound,IC50 (U-87 MG [2]) [µM],further results
> 30,Oc1cc2c(cc1C(c1ccc(F)cc1)N1CCCCC1)CCC2 (centres undefined),,Activity [13]: inactive; inhibition [14]: inactive
1.06,COc1cccc(C(c2cc3c(cc2O)OCO3)N2CCOCC2)c1OC (centres undefined),32,Activity [16]: Active; fold change (FC) [13]: 2; inhibition of growth at 30 µM (U-87 MG [1]): 66%; inhibition [8]: inactive
0.3,COc1ccc(C(c2cc3c(cc2O)OCO3)N2CCOCC2)cc1OC (centres undefined),18.3,inhibition [4]: inactive; inhibition of growth at 30 µM (MIA PaCa-2): > 40%; inhibition [5]: inactive; inhibition (U-87 MG [20]): Active; inhibition of growth at 30 µM (U-87 MG [1]): > 40%; Ratio [15]: 2.6 10^3/M/s; inhibition [6]: Active; ΔTm [7]: -0.36 °C; inhibition [8]: Active; inhibition [10]: inactive; inhibition [14]: Active; inhibition [11]: 50%; inhibition [12]: Active
0.35,Oc1cc2c(cc1C(c1ccc3c(c1)OCO3)N1CCCCC1)OCO2 (centres undefined),> 10,
0.27,Oc1cc2c(cc1C(c1ccc(F)cc1)N1CCCCC1)OCO2 (centres undefined),> 30,
1.27,CN(C)c1ccc(C(c2cc3c(cc2O)OCO3)N2CCCCC2)cc1 (centres undefined),24.7,
0.98,COc1cc(OC)c(C(c2cc3c(cc2O)OCO3)N2CCOCC2)c(OC)c1 (centres undefined),13.6,
0.18,COc1cc(C(c2cc3c(cc2O)OCO3)N2CCCC2)cc(OC)c1OC (centres undefined),24.2,
1.52,COc1ccc(C(c2cc3c(cc2O)OCO3)N2CCCC2)cc1 (centres undefined),22.6,
0.36,COc1ccc(C(c2cc3c(cc2O)OCO3)N2CCCC2)c(OC)c1 (centres undefined),> 30,
1.65,COc1cccc(C(c2cc3c(cc2O)OCO3)N2CCCC2)c1O (centres undefined),> 10,
